Assay results: ChEMBL document CHEMBL3102857, “Synthesis and biological evaluation of 6H-pyrido[2',1':2,3]imidazo[4,5-c]isoquinolin-5(6H)-ones as antimitotic agents and inhibitors of tubulin polymerization” (Bioorg Med Chem, 2014)
Active and inactive are the calls of the source. No cut-off for these calls is given here.

Tests used:
HeLa [1] = assay: Cell cycle arrest in human HeLa cells assessed as decrease in accumulation at G0/G1 phase at 0.5 uM after 12 hrs by propidium iodide staining-based flow cytometric analysis; format: functional
Procedure, shortened: (§1)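 Cells given 0.5 µM compound for 12 h, harvested, PBS-washed, fixed in cold 70% ethanol at 4 °C. Stained with propidium iodide ([…] as printed). DNA content analysed by flow cytometry for G0/G1, S and G2/M fractions.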

HeLa [2] = assay: Cell cycle arrest in human HeLa cells assessed as decrease in accumulation at S phase at 0.5 uM after 12 hrs by propidium iodide staining-based flow cytometric analysis; format: functional; procedure, shortened: as §1
HeLa [3] = assay: Antimitotic activity against human HeLa cells assessed as disruption of mitotic spindle assembly at 0.5 uM after 12 hrs by DAPI staining-based immunofluorescence microscopic analysis; format: functional, cell-based
Procedure, shortened: (§2)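 HeLa cells on glass coverslips, 0.5 µM compound for 12 h; fixed in 4% paraformaldehyde, permeabilized with 0.2% Triton X-100, blocked with 3% BSA. Stained with anti-α-tubulin (1:200) and Alexa Fluor 488 goat anti-mouse IgG (1:100), 1 h each, then DAPI. Imaged by fluorescence and confocal microscopy. Abnormal spindles scored as percentage of total mitotic cells.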

HeLa [4] = assay: Antimitotic activity against human HeLa cells assessed as multipolar mitotic spindle with disordered chromosome organization at 0.5 uM after 12 hrs by DAPI staining-based immunofluorescence microscopic analysis; format: functional, cell-based; procedure, shortened: as §2
Tubulin (Homo sapiens) [5] = molecular target: T1, Tubulin (Homo sapiens) (UniProt P68371+Q9H4B7+P0DPH7+P68366+Q13509+Q71U36+P04350+Q3ZCM7+P07437+P68363+Q9BQE3+Q6PEY2+Q13885+Q9BVA1+Q9BUF5); assay: Displacement of [3H]-colchicine from tubulin (unknown origin) at 20 uM preincubated for 1 hr followed by radioligand addition measured after 30 mins by competitive binding assay; format: protein-complex assay
Tubulin (Homo sapiens) [6] = molecular target: T1, Tubulin (Homo sapiens); assay: Inhibition of tubulin polymerization (unknown origin) at 20 uM by spectrophotometric analysis; format: protein-complex assay
Procedure, shortened: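 Purified tubulin combined with 20 µM compound on ice, then moved to 37 °C. Buffer: 80 mM PIPES pH 6.9, 0.5 mM EGTA, 2 mM MgCl2, 1 mM GTP. Polymerization followed by absorbance at 340 nm.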

HeLa [7] = assay: Antiproliferative activity against human HeLa cells after 72 hrs by SRB assay; format: functional, cell-based
Procedure, shortened: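 HeLa cells exposed to compound for 72 h, fixed with cold 10% TCA, stained with SRB in 1% acetic acid. Bound dye dissolved in 10 mM Tris-HCl and read at 515 nm. Inhibition % = [1 − (A515 treated/A515 control)] × 100. IC50 by Logit method, mean ± SD of at least three independent tests.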

HeLa [8] = assay: Cell cycle arrest in human HeLa cells assessed as accumulation at G2/M phase at 0.5 uM after 12 hrs by propidium iodide staining-based flow cytometric analysis (reference value: 3%); format: functional; procedure, shortened: as §1

Structure (SMILES)	inhibition (Tubulin (Homo sapiens) [5])	inhibition (Tubulin (Homo sapiens) [6])	IC50 (HeLa [7])	also measured
COc1ccc(Cn2c(=O)c3ccccc3c3nc4cc(C)c(Br)cn4c32)cc1	–	–	> 10000 nM	–
COc1ccc(Cn2c(=O)c3ccccc3c3nc4cccc(C)n4c32)cc1	–	–	> 10000 nM	–
O=c1c2ccccc2c2nc3ccccn3c2n1Cc1ccc(OC(F)(F)F)cc1	–	–	> 10000 nM	–
O=c1c2ccccc2c2nc3ccccn3c2n1Cc1ccc2c(c1)OCO2	–	–	> 10000 nM	–
COc1ccc(Cn2c(=O)c3ccccc3c3nc4c(C)cccn4c32)cc1	–	–	> 10000 nM	–
COc1ccc(Cn2c(=O)c3ccccc3c3nc4ccccn4c32)cc1OC	–	–	> 10000 nM	–
CC(=O)OCCn1c(=O)c2ccccc2c2nc3ccccn3c21	–	–	> 10000 nM	–
COc1ccc(CCCn2c(=O)c3ccccc3c3nc4ccccn4c32)cc1	–	–	> 10000 nM	–
COC(=O)CCn1c(=O)c2ccccc2c2nc3ccccn3c21	–	–	> 10000 nM	–
CN(c1ccc(Cn2c(=O)c3ccccc3c3nc4ccccn4c32)cc1)S(C)(=O)=O	–	–	> 10000 nM	–
COC(=O)Cn1c(=O)c2ccccc2c2nc3ccccn3c21	–	–	> 10000 nM	–
O=c1c2ccccc2c2nc3ccccn3c2n1Cc1ccco1	–	–	> 10000 nM	–
O=c1c2ccccc2c2nc3ccccn3c2n1CCc1ccc(O)cc1	–	–	> 10000 nM	–
COc1ccc(Cn2c(=O)c3ccccc3c3nc4ccc(Br)c(C)n4c32)cc1	–	–	> 10000 nM	–

Stronger by IC50 (HeLa [7]), values ahead:

inhibition (Tubulin (Homo sapiens) [5])	inhibition (Tubulin (Homo sapiens) [6])	IC50 (HeLa [7])	Structure (SMILES)	also measured
78%	74%	60 nM	COc1ccc(CCn2c(=O)c3ccccc3c3nc4ccc(NCc5cccnc5)cn4c32)cc1	Activity (HeLa [1]): Active; Activity (HeLa [2]): Active; Activity (HeLa [3]): Active; Activity (HeLa [4]): Active; Activity (HeLa [8]): 41%
–	–	2240 nM	COc1ccc(Cn2c(=O)c3ccccc3c3nc4ccccn4c32)c(OC)c1	–
34%	26%	350 nM	COc1ccc(CCn2c(=O)c3ccccc3c3nc4ccc(NCCO)cn4c32)cc1	–
36%	40%	120 nM	COc1ccc(CCn2c(=O)c3ccccc3c3nc4ccc(-n5ccnc5)cn4c32)cc1	–
15%	15%	1200 nM	COc1ccc(CCn2c(=O)c3ccccc3c3nc4ccc(NCCN5CCOCC5)cn4c32)cc1	–
–	–	1800 nM	COc1ccc(Cn2c(=O)c3ccccc3c3nc4ccccn4c32)cc1	Activity (HeLa [1]): Active; Activity (HeLa [2]): Active; Activity (HeLa [8]): 4%
53%	63%	100 nM	COc1ccc(CCn2c(=O)c3ccccc3c3nc4ccc(NCc5ccncc5)cn4c32)cc1	–
22%	27%	240 nM	COc1ccc(CCn2c(=O)c3ccccc3c3nc4ccc(NCc5ccccn5)cn4c32)cc1	–
–	77%	15 nM	CC[C@]1(O)C[C@H]2CN(CCc3c([nH]c4ccccc34)[C@@](C(=O)OC)(c3cc4c(cc3OC)N(C=O)[C@H]3[C@@](O)(C(=O)OC)[C@H](OC(C)=O)[C@]5(CC)C=CCN6CC[C@]43[C@@H]65)C2)C1 [VINCRISTINE]	–
74%	76%	70 nM	COc1ccc(CCn2c(=O)c3ccccc3c3nc4ccccn4c32)cc1	Activity (HeLa [1]): Active; Activity (HeLa [2]): Active; Activity (HeLa [3]): Active; Activity (HeLa [4]): Active; Activity (HeLa [8]): 37%
21%	33%	770 nM	COc1ccc(CCn2c(=O)c3ccccc3c3nc4ccc(NCCCn5ccnc5)cn4c32)cc1	–
–	–	6600 nM	COc1ccc(Cn2c(=O)c3ccccc3c3nc4ccc(C)cn4c32)cc1	–
20%	18%	2280 nM	CCN(CC)CCNc1ccc2nc3c4ccccc4c(=O)n(CCc4ccc(OC)cc4)c3n2c1	–
